Experiment [1] is described as follows: Inhibition of recombinant NOS from rat brain.
The nature of experiment [2]: Inhibition of NOS in Sprague-Dawley rat brain homogenate assessed as conversion of oxy-hemoglobin to met-hemoglobin. It counts as tissue-based. In short, it runs like this: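 Brain of male Sprague-Dawley rat homogenised in HEPES/sucrose/EDTA/DTT with protease inhibitors and PMSF; the 12,000g supernatant is the enzyme source. Mix holds 500 µM HEPES, 250 µM CaCl2, homogenate from 2.36 mg tissue and 5% DMSO. Pre-incubated 3 min at 37 °C, then started with oxyHb 1.09 µM, NADPH 100 µM and L-arginine 100 µM. Scanned 390–430 nm every 10 s for 10 min; metHb taken as A401−A411. IC50 from rate versus log concentration.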

The nature of experiment [3]: Inhibition of MAOB from baboon liver by spectrophotometry. On the set-up: species or system Papio hamadryas. In short, it runs like this:
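Mitochondrial fraction of baboon liver (no MAO-A activity, so no clorgyline), 0.15 mg protein/mL in 100 mM sodium phosphate pH 7.4. Substrate MMTP 50 µM, 4% DMSO final. Incubated 37 °C for 10 min, then stopped with perchloric acid and centrifuged. MMDP+ read at 420 nm. At least eight concentrations over 3 orders of magnitude; IC50 from sigmoidal fit, mean ± SEM of duplicates.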

The next experiment is filed under the species Rattus norvegicus. In words: Ratio of IC50 for aminoguanidine to IC50 for drug for NOS in Sprague-Dawley rat brain homogenate. It counts as tissue-based.
For experiment [4], the species on record is Papio hamadryas. Briefly: Inhibition of MAOB from baboon liver at 100 uM by spectrophotometry.
The species entered for experiment [5] is Papio hamadryas. Briefly: Inhibition of MAOB from baboon liver at 30 uM by spectrophotometry.
In experiment [6] the target is T1, Amine oxidase [flavin-containing] B (Mus musculus, UniProt Q8BW75).
T1 sequence (Q8BW75 whole entry): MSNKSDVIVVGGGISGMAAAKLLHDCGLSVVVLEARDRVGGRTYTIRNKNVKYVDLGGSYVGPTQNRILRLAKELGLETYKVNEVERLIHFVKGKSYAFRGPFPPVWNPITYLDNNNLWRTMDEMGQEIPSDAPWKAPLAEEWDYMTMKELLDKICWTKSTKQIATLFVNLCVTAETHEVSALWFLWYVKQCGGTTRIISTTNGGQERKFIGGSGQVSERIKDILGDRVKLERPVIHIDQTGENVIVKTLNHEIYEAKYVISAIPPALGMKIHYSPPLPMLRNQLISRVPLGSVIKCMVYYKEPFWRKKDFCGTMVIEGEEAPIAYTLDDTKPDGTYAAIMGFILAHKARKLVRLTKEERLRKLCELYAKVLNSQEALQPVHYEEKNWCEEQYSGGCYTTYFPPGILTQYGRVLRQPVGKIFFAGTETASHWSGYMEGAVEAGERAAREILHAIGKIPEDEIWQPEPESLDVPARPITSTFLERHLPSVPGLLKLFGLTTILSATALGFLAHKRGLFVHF
In words: Inhibition of mouse brain MAOB.

Usually pKi stands for the Ki on a negative log10 scale, so that one unit is a factor of ten. Broadly, the pIC50 is the IC50 on a negative log10 scale, so that one unit is a factor of ten. Usually inhibition stands for the percentage by which the read-out fell short of the control. A lower inhibition goes with little suppression.

The structures appear in SMILES notation. pIC50, pKi: −log10 of the molar value.

For the molecule `C[C@H](O)[C@H](O)C1CNc2nc(N)nc(N)c2N1` (some centres not stated), the pKi in experiment [1] was 7.89.
For `Cn1c(N)c(/N=C/C=C/c2cccc(Cl)c2)c(=O)n(C)c1=O`, the negative logarithm of the IC50 (pIC50) in experiment [2] is 3.24. In addition, in experiment [3], the pIC50 was 6.22 and the pKi is 6.46.
In the same order, the values of `Cn1c(N)c(/N=C/c2cccc(Cl)c2)c(=O)n(C)c1=O` are 2.16, 5.15 and 5.39.
As for `Nc1nc(N)c2c(n1)NCC(c1ccccc1)N2` (configuration not stated), the pIC50 in experiment [1] is 5.22.
As to `Cn1c(=O)c2nc(-c3cccc(Cl)c3)cnc2n(C)c1=O`, in experiment [3], the pIC50 was 5.31 and the pKi is 5.55.
On to `Cn1c(=O)c2nc(-c3ccccc3)cnc2n(C)c1=O`, for which, in the experiment filed under Rattus norvegicus, the Ratio IC50 was found to be 23. For the same molecule, the inhibition in the experiment filed under Papio hamadryas [4] was found to be 12.2%. The pIC50 in experiment [2] was 3.35.
With `Cn1c(N)c(/N=C/c2ccccc2)c(=O)n(C)c1=O`, the Ratio IC50 in the experiment listed under Rattus norvegicus came to 23. Besides, the inhibition in the experiment filed under Papio hamadryas [5] came to 17.8%. Also, the negative-log IC50 (pIC50) in experiment [2] is 3.33.
As to `Cn1c(=O)c2nc(/C=C/c3cccc(Cl)c3)cnc2n(C)c1=O`, in experiment [2], the pIC50 was 2.98. In experiment [3], this molecule had a pIC50 of 6.50 and a negative-log Ki (pKi) of 6.74.
`Cn1c(=O)c2c(nc(/C=C/c3cccc(Cl)c3)n2C)n(C)c1=O` showed a negative-log Ki (pKi) in experiment [6] of 7.00.
In experiment [3], `Cn1c(N)c(/N=C/C=C/c2ccccc2)c(=O)n(C)c1=O` had a pIC50 of 4.92 and a negative logarithm of the Ki (pKi) of 5.16.

These data come from ChEMBL document CHEMBL1152650, “Synthesis and in vitro evaluation of pteridine analogues as monoamine oxidase B and nitric oxide synthase inhibitors” (Bioorg Med Chem, 2009).
